From ChEMBL document CHEMBL4732226, “Discovery of a potent G-protein-coupled receptor 119 agonist for the treatment of type 2 diabetes” (Bioorg Med Chem, 2021)

Key:
Mus musculus [1] = experiment: Antidiabetic activity in glucose-stimulated […] mouse assessed as reduction in blood glucose level at 50 mg/kg, po pretreated for 30 mins followed by glucose-stimulation and measured up to 120 mins by OGTT method relative to control; type: functional; parameters: scale not given: the % may be the effect or the level left; conditions: 0.5 h
How it was run: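 C57 mice aged 6–8 weeks were grouped by non-fasting glucose and fasted overnight. Single oral dose of 50 mg/kg; 30 min later basal bleed and oral glucose 3 g/kg. Serum glucose taken at 20, 40, 60 and 120 min. Change in glucose AUC calculated.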

Mus musculus [2] = experiment: Antidiabetic activity in po dosed db/db mouse assessed as reduction in blood glucose level administered up to 14 days pretreated for 30 mins followed by glucose-stimulation and measured up to 120 mins by OGTT method relative to control; type: functional, organism-based; conditions: dose 1-50 mg/kg, time day <=14
How it was run: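 Male db/db mice dosed orally once daily for 14 days at 1 to 50 mg/kg. Oral glucose 2 g/kg given 30 min after dosing, then blood glucose followed for 0–120 min. Glucose AUC determined on day 1 and day 14; mean ± s.e.m.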

Mus musculus [3] = experiment: Antidiabetic activity in glucose-stimulated db/db mouse assessed as increase in GLP-1 level secretion at 50 mg/kg, po after 10 mins; type: functional
How it was run: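 Male db/db mice received a single oral dose of 50 mg/kg, followed by a glucose load. Plasma active GLP-1 measured in pg/ml at 10 min after glucose.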

[4] = Tmax in Sprague-Dawley rat at 25 mg/kg, po up to 24 hrs; type: ADME, organism-based; conditions: in vivo
How it was run: (§1)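 Male SD rats fasted overnight, water ad libitum, fed 4 h after dosing. Single oral gavage of 25 mg/kg as a homogeneous suspension in 0.5% Tween 80 in 0.5% Na-CMC. Blood drawn into Na-heparin tubes at 0.25, 0.5, 1, 2, 4, 6, 8 and 24 h; plasma stored at -70°C. Parameters by non-compartmental analysis, with C0 taken as zero and BLQ samples set to zero.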

[5] = Elimination rate constant in Sprague-Dawley rat at 25 mg/kg, po up to 24 hrs; type: ADME, organism-based; conditions: in vivo; how it was run: as §1
[6] = AUC(0 to t) in Sprague-Dawley rat at 25 mg/kg, po up to 24 hrs; type: ADME, organism-based; parameters: route oral, dose 25 mg/kg, time <=24; conditions: in vivo; how it was run: as §1
[7] = Elimination rate constant in Beagle dog at 10 mg/kg, po up to 24 hrs; type: ADME, organism-based, Canis lupus familiaris; conditions: in vivo
How it was run: (§2)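 Single oral dose at 10 mg/kg given to male Wistar rats and to Beagle dogs; bioavailability also determined in both species.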

[8] = AUC(0 to t) in Beagle dog at 10 mg/kg, po up to 24 hrs; type: ADME, organism-based, Canis lupus familiaris; parameters: route oral, dose 10 mg/kg, time <=24; conditions: in vivo; how it was run: as §2
[9] = AUC(0 to infinity) in Beagle dog at 10 mg/kg, po up to 24 hrs; type: ADME, organism-based, Canis lupus familiaris; parameters: route oral, dose 10 mg/kg, time <=24; conditions: in vivo; how it was run: as §2
[10] = Toxicity in male Wistar rat assessed as ratio of heart to body weight at 400 mg/kg, po after 28 days (reference value: 0.333 +/- 0.036); type: organism-based; conditions: in vivo, 672 h, time 28 day
[11] = Toxicity in female Wistar rat assessed as ratio of heart to body weight at 200 mg/kg, po after 28 days (reference value: 0.38 +/- 0.037); type: organism-based; conditions: in vivo, 672 h, time 28 day
[12] = Toxicity in female Wistar rat assessed as ratio of heart to body weight at 400 mg/kg, po after 28 days (reference value: 0.38 +/- 0.037); type: organism-based; conditions: in vivo, 672 h, time 28 day
[13] = Toxicity in female Wistar rat assessed as ratio of liver to body weight at 100 mg/kg, po after 28 days (reference value: 3.219 +/- 0.221); type: organism-based; conditions: in vivo, 672 h, time 28 day
[14] = Toxicity in male Wistar rat assessed as ratio of kidney to body weight at 400 mg/kg, po after 28 days (reference value: 0.787 +/- 0.078); type: organism-based; conditions: in vivo, 672 h, time 28 day
[15] = Toxicity in female Wistar rat assessed as ratio of kidney to body weight at 100 mg/kg, po after 28 days (reference value: 0.801 +/- 0.071); type: organism-based; conditions: in vivo, 672 h, time 28 day
[16] = Toxicity in male Wistar rat assessed as ratio of spleen to body weight at 400 mg/kg, po after 28 days (reference value: 0.206 +/- 0.026); type: organism-based; conditions: in vivo, 672 h, time 28 day
[17] = Toxicity in female Wistar rat assessed as ratio of spleen to body weight at 100 mg/kg, po after 28 days (reference value: 0.244 +/- 0.032); type: organism-based; conditions: in vivo, 672 h, time 28 day
[18] = Toxicity in female Wistar rat assessed as ratio of spleen to body weight at 400 mg/kg, po after 28 days (reference value: 0.244 +/- 0.032); type: organism-based; conditions: in vivo, 672 h, time 28 day
[19] = Toxicity in male Wistar rat assessed as ratio of adrenals to body weight at 100 mg/kg, po after 28 days (reference value: 0.020 +/- 0.003); type: organism-based; conditions: in vivo, 672 h, time 28 day
[20] = Toxicity in male Wistar rat assessed as ratio of adrenals to body weight at 400 mg/kg, po after 28 days (reference value: 0.020 +/- 0.003); type: organism-based; conditions: in vivo, 672 h, time 28 day
[21] = Toxicity in female Wistar rat assessed as ratio of ovaries to body weight at 200 mg/kg, po after 28 days (reference value: 0.091 +/- 0.009); type: organism-based; conditions: in vivo, 672 h, time 28 day
[22] = Toxicity in female Wistar rat assessed as ratio of ovaries to body weight at 400 mg/kg, po after 28 days (reference value: 0.091 +/- 0.009); type: organism-based; conditions: in vivo, 672 h, time 28 day
[23] = Toxicity in female Wistar rat assessed as ratio of uterus to body weight at 200 mg/kg, po after 28 days (reference value: 0.335 +/- 0.108); type: organism-based; conditions: in vivo, 672 h, time 28 day
[24] = Toxicity in female Wistar rat assessed as ratio of thymus to body weight at 200 mg/kg, po after 28 days (reference value: 0.260 +/- 0.025); type: organism-based; conditions: in vivo, 672 h, time 28 day
[25] = Toxicity in female Wistar rat assessed as globulin level at 100 mg/kg, po after 28 days (reference value: 2.44 +/- 0.18 g/dl); type: organism-based; conditions: in vivo, 672 h, time 28 day
[26] = Toxicity in female Wistar rat assessed as glucose level at 100 mg/kg, po after 28 days (reference value: 78.4 +/- 8.36 mg/dl); type: organism-based; conditions: in vivo, 672 h, time 28 day
[27] = Toxicity in female Wistar rat assessed as glucose level at 400 mg/kg, po after 28 days (reference value: 78.4 +/- 8.36 mg/dl); type: organism-based; conditions: in vivo, 672 h, time 28 day
[28] = Toxicity in male Wistar rat assessed as creatinine level at 200 mg/kg, po after 28 days (reference value: 0.61 +/- 0.04 mg/dl); type: organism-based; conditions: in vivo, 672 h, time 28 day
[29] = Toxicity in male Wistar rat assessed as ALP level at 400 mg/kg, po after 28 days (reference value: 174.77 +/- 25.42 U/L); type: organism-based; conditions: in vivo, 672 h, time 28 day
[30] = Toxicity in male Wistar rat assessed as AST level at 400 mg/kg, po after 28 days (reference value: 119.4 +/- 9.3 U/L); type: organism-based; conditions: in vivo, 672 h, time 28 day
[31] = Toxicity in female Wistar rat assessed as AST level at 100 mg/kg, po after 28 days (reference value: 128.84 +/- 21.42 U/L); type: organism-based; conditions: in vivo, 672 h, time 28 day
[32] = Toxicity in female Wistar rat assessed as AST level at 200 mg/kg, po after 28 days (reference value: 128.84 +/- 21.42 U/L); type: organism-based; conditions: in vivo, 672 h, time 28 day

In the case of `Cc1c(Oc2cccc(/C=C3\SC(=O)NC3=O)c2)ncnc1OC1CCN(C(=O)OC(C)(C)C)CC1`, the Activity (Mus musculus [1]) was 32.4%, the Activity (Mus musculus [2]) was “Dose-dependent effect” and the “fold change (FC)” value (Mus musculus [3]) was 2.6. For the same compound, the Tmax [4] was 1.75 h, the k el at 24 h [5] was 9.17e-05 s⁻¹ and the AUC(0-t) at 24 h [6] was 19100 ng·h/mL. The k el at 24 h [7] was 1.11e-05 s⁻¹, the AUC(0-t) at 24 h [8] was 14900 ng·h/mL and the AUC(0-inf) [9] was 15200 ng·h/mL. It also gave a Ratio [10] of 0.338, a Ratio [11] of 0.394 and a Ratio [12] of 0.367. It also gave a Ratio [13] of 3.243, a Ratio [14] of 0.845 and a Ratio [15] of 0.875. It also gave a Ratio [16] of 0.211, a Ratio [17] of 0.241 and a Ratio [18] of 0.228. It also gave a Ratio [19] of 0.023, a Ratio [20] of 0.023 and a Ratio [21] of 0.089. It also gave a Ratio [22] of 0.081, a Ratio [23] of 0.33 and a Ratio [24] of 0.257. For the same compound, the Activity [25] was 2.39 g/dL, the Activity [26] was 79.83 mg/dL and the Activity [27] was 76.54 mg/dL. It also gave an Activity [28] of 0.57 mg/dL, an Activity [29] of 177.44 U/L and an Activity [30] of 116.36 U/L. For the same compound, the Activity [31] was 120.42 U/L and the Activity [32] was 128.19 U/L.
